13 compounds from ChEMBL document CHEMBL1250525, “Structure-activity relationships in 1,4-benzodioxan-related compounds. 10. Novel α1-adrenoreceptor antagonists related to openphendioxan: synthesis, biological evaluation, and α1d computational study” (Bioorg Med Chem, 2010) can be followed below.

One assay concerns the target T1, Alpha-1D adrenergic receptor (Homo sapiens, UniProt P25100).
T1 sequence (P25100 whole entry): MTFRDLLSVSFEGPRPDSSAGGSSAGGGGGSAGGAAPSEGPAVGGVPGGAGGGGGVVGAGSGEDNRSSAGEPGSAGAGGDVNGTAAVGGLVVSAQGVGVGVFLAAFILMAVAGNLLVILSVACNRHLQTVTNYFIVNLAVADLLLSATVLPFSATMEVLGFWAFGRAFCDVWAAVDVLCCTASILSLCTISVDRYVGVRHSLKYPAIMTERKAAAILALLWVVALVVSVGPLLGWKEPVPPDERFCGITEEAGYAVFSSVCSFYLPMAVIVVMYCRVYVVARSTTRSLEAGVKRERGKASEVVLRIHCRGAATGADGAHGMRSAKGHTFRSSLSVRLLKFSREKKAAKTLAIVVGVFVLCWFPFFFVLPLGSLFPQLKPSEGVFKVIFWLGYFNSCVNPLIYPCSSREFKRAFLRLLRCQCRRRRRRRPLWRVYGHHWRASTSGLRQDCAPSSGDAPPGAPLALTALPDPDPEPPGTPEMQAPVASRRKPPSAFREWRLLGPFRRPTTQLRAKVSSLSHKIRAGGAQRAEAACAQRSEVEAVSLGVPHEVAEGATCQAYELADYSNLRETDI
Nature of the assay: Displacement of [3H]prazosin from human adrenergic Alpha-1D expressed in CHO cells. In kind it is cell-based. The essentials:
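Membranes (30 µg protein) from CHO cells stably expressing each cloned human α1 subtype, labelled with [3H]prazosin. Nonspecific binding with 10 µM phentolamine. Stopped with ice-cold Tris–HCl and filtration on 0.2% polyethyleneimine-treated glass-fibre filters. Ki from IC50 by Cheng–Prusoff, nonlinear fitting. Mean ± SE of 2–3 experiments in triplicate.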
For orientation: Displacement assays read how much labelled ligand stays bound in the presence of the test substance.
One may read the Ki as a measure of affinity in units of concentration, obtained from inhibition or displacement. High values mean weaker binding, low ones tighter binding. Compound `COc1cccc(OC)c1CCCNCCOc1ccccc1OCc1ccccc1` had a Ki of 1.2 nM.

On to `CCOc1cccc(OCC)c1OCCNCCOc1ccccc1OCc1ccccc1`, for which the affinity corresponds to a Ki of 0.389 nM.

As to `Clc1cccc(Cl)c1OCCNCCOc1ccccc1OCc1ccccc1`, the Ki is 7.08 nM.

For `Oc1cccc(O)c1OCCNCCOc1ccccc1OCc1ccccc1`, the Ki is 15.1 nM.

Take `CCOc1ccccc1OCCNCCOc1ccccc1OCc1ccccc1`: affinity was put at a Ki of 3.72 nM.

`COc1ccccc1OCCNCCOc1ccccc1OCc1ccccc1` gave a Ki of 3.98 nM.

In turn, `COc1cccc(OC)c1SCCNCCOc1ccccc1OCc1ccccc1` gave a Ki of 0.178 nM. This Ki is about 22-fold lower than that of the compound before.

Compound `COc1cccc([N+](=O)[O-])c1OCCNCCOc1ccccc1OCc1ccccc1` gave a Ki of 0.513 nM.

Compound `Cc1cccc(C)c1OCCNCCOc1ccccc1OCc1ccccc1` gave a Ki of 14.1 nM. This Ki lies about 27-fold higher than the previous one.

As to `COc1cccc(OC)c1[S+]([O-])CCNCCOc1ccccc1OCc1ccccc1` (stereo unspecified), the Ki is 2.75 nM. This Ki is about 5.1-fold lower than that of the compound before.

`COc1cccc(C)c1OCCNCCOc1ccccc1OCc1ccccc1` had a Ki of 0.912 nM.

Compound `c1ccc(COc2ccccc2OCCNCCOc2ccccc2)cc1` showed a Ki of 17.8 nM.

On to `COc1cccc(Cl)c1OCCNCCOc1ccccc1OCc1ccccc1`, for which the Ki is 0.741 nM. This Ki is about 24-fold lower than that of the compound before.

The target of a further assay is T2, 5-hydroxytryptamine receptor 1A (Homo sapiens, UniProt P08908).
T2 sequence (P08908 whole entry): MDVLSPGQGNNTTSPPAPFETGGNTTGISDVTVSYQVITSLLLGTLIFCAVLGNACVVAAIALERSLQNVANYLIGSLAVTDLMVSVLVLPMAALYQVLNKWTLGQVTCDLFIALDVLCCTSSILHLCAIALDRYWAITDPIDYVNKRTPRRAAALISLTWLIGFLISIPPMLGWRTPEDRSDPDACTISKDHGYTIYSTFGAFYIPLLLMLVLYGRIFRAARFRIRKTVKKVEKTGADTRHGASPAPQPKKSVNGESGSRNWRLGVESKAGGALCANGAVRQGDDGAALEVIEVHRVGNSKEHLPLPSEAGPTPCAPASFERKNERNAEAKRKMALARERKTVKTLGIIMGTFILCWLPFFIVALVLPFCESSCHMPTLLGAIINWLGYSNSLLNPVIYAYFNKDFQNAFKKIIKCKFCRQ
Briefly: Displacement of [3H]8-OH-DPAT from human adrenergic 5HT1A expressed in human HeLa cells. The format is cell-based. The essentials: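 HeLa cells stably carrying human 5-HT1A clone G-21, grown in DMEM with 10% FCS. Membranes in 50 mM Tris–HCl pH 7.4, 2.5 mM MgCl2, 10 µM pargyline, with 0.7–1.4 nM [3H]8-OH-DPAT for 30 min at 30 °C. Nonspecific binding with 10 µM 5-HT. Filtration stop. Ki by Cheng–Prusoff. Mean ± SE of 2–3 experiments in triplicate.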
Take `COc1cccc(OC)c1CCCNCCOc1ccccc1OCc1ccccc1`: affinity was put at a Ki of 2.51 nM.

The compound `CCOc1cccc(OCC)c1OCCNCCOc1ccccc1OCc1ccccc1` had a Ki of 31.6 nM.

For the compound `Clc1cccc(Cl)c1OCCNCCOc1ccccc1OCc1ccccc1`, the affinity corresponds to a Ki of 31.6 nM.

Turning to `Oc1cccc(O)c1OCCNCCOc1ccccc1OCc1ccccc1`, the Ki was 12.6 nM.

On to `CCOc1ccccc1OCCNCCOc1ccccc1OCc1ccccc1`, for which affinity was put at a Ki of 5.01 nM.

As to `COc1ccccc1OCCNCCOc1ccccc1OCc1ccccc1`, the Ki is 2.51 nM.

Regarding `COc1cccc(OC)c1SCCNCCOc1ccccc1OCc1ccccc1`, the Ki is 15.8 nM.

`COc1cccc([N+](=O)[O-])c1OCCNCCOc1ccccc1OCc1ccccc1` gave a Ki of 15.8 nM.

Regarding `Cc1cccc(C)c1OCCNCCOc1ccccc1OCc1ccccc1`, the Ki is 15.8 nM.

`COc1cccc(OC)c1[S+]([O-])CCNCCOc1ccccc1OCc1ccccc1` (stereo unspecified) showed a Ki of 3.16 nM.

As to `COc1cccc(C)c1OCCNCCOc1ccccc1OCc1ccccc1`, the Ki was 3.98 nM. The Ki values of the last two compounds are within 1.5-fold of each other.

In turn, `c1ccc(COc2ccccc2OCCNCCOc2ccccc2)cc1` showed an inhibition constant Ki of 7.94 nM. This Ki is about 2-fold higher than that of the compound before.

`COc1cccc(Cl)c1OCCNCCOc1ccccc1OCc1ccccc1` gave a Ki of 31.6 nM.
